# From PubChem
# bCat nuc transl = alters nuclear translocation of beta-catenin in HeLa cells. immunofluorescence imaging. nuclear translocation activity, % at 5 µM. 190,000 tested, 0.3% active. AID 1665;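 active means nuclear translocation activity above 50% at 5 µM, with a well cell count of 50 or more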;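 further: per-cell ratio of nuclear to cytoplasmic median beta-catenin stain intensity; plate controls were DMSO negative control for no effect and GSK-3 inhibitor IX positive control for full effect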
#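 System: HeLa cells, endogenous beta-catenin; compound dosing: 5 µM primary single dose, 0.1% DMSO, 0.02–20 µM confirmation series; incubation: 24 h compound exposure at 37°C, 5% CO2; signal: beta-catenin immunofluorescence imaging with DAPI; evaluation: % activation, nuclear-to-cytoplasmic median beta-catenin signal ratio per cell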
# BaF3 parental = reduces parental Ba/F3 cell viability, JAK2V617F counter-screen; CellTiter-Glo ATP luminescence; inhibition, % at 5.6 µM; 220,000 tested, 1.1% active; AID 1486;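 active means inhibition above a per-campaign cutoff, the mean inhibition of all tested compounds plus 3 SD, cut at about 27% in these data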;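 further: 0% = DMSO wells and 100% = JAK Inhibitor I control wells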
# APP transl inh = APP translation inhibition; SH-SY5Y APP 5'UTR-luciferase reporter, luminescence; inhibition, % at 2 µM; 190,000 tested, 0.82% active;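 active means inhibition above a set limit, derived from the sample mean plus 3 SD, cut at about 45% in these data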
# MT stabilize HCS = stabilizes microtubules in HeLa cells; AID 2205; 200,000 tested, 0.83% active; % tubulin-high responders, % at 10 µM; HeLa tubulin immunostaining HCS, 24 h; share of cells brighter than vehicle mean+2SD;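 active means plate Z-score above 3 for both tubulin-high and condensed-nucleus cell shares, with cell loss under 80%, at 10 µM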;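 further: anti alpha tubulin signal scored within the nucleus-defined area of each cell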
# Lmaj promast = inhibitors of Leishmania major promastigote growth | 200,000 tested, 9% active | inhibition, % at 10 µM | AID 1063 | Leishmania major promastigotes, resazurin fluorescence viability; in the data active means inhibition above about 50%;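 further: promastigotes grown with compound for 44 hours at 28 °C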
# Ba/F3 V617F tox = reduce viability of Ba/F3 cells dependent on JAK2V617F; AID 1446; 220,000 tested, 1.1% active; inhibition, % at 5.6 µM; Ba/F3 EpoR-JAK2V617F viability, ATP luminescence;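 active means inhibition above the campaign mean plus 3 SD over all tested compounds, cut at about 24% in these data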;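 further: cytokine-independent growth of Ba/F3 cells driven by EpoR plus mutant JAK2; 0% = DMSO-treated cells and 100% = JAK inhibitor I control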
# Numbers without * were called inactive; · = no result shown. Most compounds without a hit are left out; they make up all but 9.6% or so of the library.
SMILES,bCat nuc transl,BaF3 parental,APP transl inh,MT stabilize HCS,Lmaj promast,Ba/F3 V617F tox
COc1cc2cc3c(N)c(C(=O)NCc4ccco4)sc3nc2cc1OC,2.9,3.8,-28.7,5.2,80.5*,2.0
O=C(CSc1nnc(-c2ccc(F)cc2)o1)Nc1ccccc1N1CCOCC1,·,2.4,-2.9,3.2,-5.0,4.1
CCOc1ccccc1-c1cc(C(=O)N/N=C/c2ccc(O)c(OC)c2)c2ccccc2n1,1.4,7.5,-10.8,3.7,57.9*,-0.5
Nc1ncnc2c1ncn2[C@H]1C[C@H](O)[C@@H](CO)O1,-6.6,9.4,-4.1,1.6,-2.1,0.7
COc1cnc(-c2ccccn2)nc1Oc1c(C)cccc1C,0.1,7.2,0.6,1.8,72.1*,-0.3
COc1ccc(NC(=O)CCCn2c(=O)c3sccc3n(Cc3ccccc3C)c2=O)cc1,·,3.2,-28.1,3.0,89.3*,-0.9
CC(=O)Nc1ccc2c(CSc3nnc(-c4cccnc4)n3-c3ccc(C)cc3C)cc(=O)oc2c1,-0.8,1.3,9.4,2.8,56.9*,-1.4
CC(CNC(=O)C(C)C)NC(=O)C(C)C (centres undefined),-5.9,2.1,1.1,3.0,2.3,-3.2
O=[N+]([O-])c1ccccc1/C=C/C=N/N1CCCCC1,0.1,3.5,-99.2,3.6,-10.5,1.8
O=C1OC(OC2CCCCC2)(c2ccccc2)c2ccccc21 (centres undefined),-0.1,1.5,-5.0,2.9,5.2,-3.2
CCSc1nc(=S)cc(C)[nH]1,-1.0,-6.4,·,·,·,3.4
Cc1ccc(C(=O)O/N=C/c2ccc3c(c2)OCO3)cc1,-0.2,9.9,-28.6,2.7,59.0*,6.2
Cc1cc(N/N=C2\CC(C)CC(C)(C)C2)nc2ccccc12 (centres undefined),-0.9,2.5,-36.9,1.8,98.8*,-2.0
Fc1ccc2c(c1)/C(=N/Nc1ccccn1)CCS2,-2.6,-1.6,-13.3,3.3,55.0*,-0.7
Cc1cc(C(=O)N/N=C/c2ccc(N(C)C)cc2)c2ccccc2n1,3.5,9.0,46.1*,4.8,1.6,8.2
Fc1ccccc1CSc1ccc(-c2ccco2)nn1,0.9,0.8,-63.9,1.9,14.9,-2.0
Cc1ccccc1-c1cc(C(=O)Nc2nc3c(s2)CCCC3)c2ccccc2n1,0.3,2.6,-18.8,2.6,65.4*,1.4
O=C(CCc1ccc(S(=O)(=O)NCc2ccccc2)cc1)N1CCN(Cc2ccc3c(c2)OCO3)CC1,-1.8,9.5,5.8,1.6,24.1,3.7
COCc1ccc([C@@H]2C[C@H]3CN(Cc4ccccc4C)C(=O)[C@]34CCCN24)o1,2.6,-4.3,3.6,4.1,3.0,-2.1
CSc1ccc(CNc2ccc(C)cc2)cc1,0.9,3.0,-59.9,2.7,99.9*,0.2
Cc1nc2c(-c3ccccc3)c(C)nn2c(SCC(N)=O)c1Cc1ccccc1,0.7,-4.4,·,·,·,-3.6
Cc1cccc(C)c1NC1=C(Cl)C(=O)OC1OC(C)C (centres undefined),1.7,1.7,-0.9,1.3,50.1*,-1.6
COc1cccc(N/C(N)=N/c2nc(CSc3ccccn3)cc(=O)[nH]2)c1,-1.7,10.3,89.3*,4.8,22.5,1.0
Cc1nc2cc(-c3ccc(Cl)cc3)nn2c(NCCN(C)C)c1C,0.3,8.3,-75.7,1.8,100.3*,0.8
COc1ccc(-c2nc(-c3ccccn3)no2)cc1,-0.3,35.0*,45.9*,0.8,-0.2,34.1*
SMILES,bCat nuc transl,BaF3 parental,APP transl inh,MT stabilize HCS,Lmaj promast,Ba/F3 V617F tox
C/C(=N\NC(=O)c1cc(-c2cccs2)nc2ccccc12)c1ccccn1,-2.0,7.1,71.2*,4.1,100.3*,3.5
Cc1cc(-c2nn(-c3ccccc3F)cc2CNCCc2cnc[nH]2)c(C)s1,2.7,8.1,-23.8,4.2,98.0*,0.9
O=C(Nc1nnc(-c2ccccc2)o1)Nc1ccc(F)cc1F,-3.7,2.7,13.1,1.9,7.2,-0.4
CN(C)c1ccc(/C=C/c2cccc[n+]2[O-])cc1,-0.9,-5.9,·,·,·,-3.5
Cc1cccc(CN2CCCC(C(=O)c3ccc4c5c(cccc35)CC4)C2)n1 (centres undefined),-0.7,5.9,-7.5,2.3,53.4*,-0.2
Clc1ccc(C2CC(c3ccccc3)Nc3ncnn32)cc1 (centres undefined),-1.1,0.6,2.5,2.9,-5.9,-0.8
Cn1c(O)c(C2=c3ccccc3=NC2=O)[nH]c1=S,-3.7,0.3,-1.1,2.4,-4.4,-3.2
COc1ccc(OC)c(Nc2nc(-c3sc(N)nc3C)cs2)c1,-2.3,0.7,-4.5,3.5,-5.4,-2.0
CCCCN(CCCC)CC(O)COc1ccccc1Br (centres undefined),0.8,6.2,7.6,1.8,19.5,1.1
c1ccc2c(c1)oc1c(Nc3ccc(CN4CCOCC4)cc3)ncnc12,-2.1,4.5,-187.1,3.4,89.2*,-0.6
CCn1ncc(Cl)c1C(=O)NC(C)c1ccccc1 (centres undefined),-3.3,2.5,11.1,4.6,-5.8,2.0
Cc1cccc(C)c1NC(=O)Nc1cccs1,·,0.6,6.0,1.4,-8.2,-2.0
COCCN1Cc2cccc(C(=O)NCc3cccnc3)c2C1=O,·,8.3,4.8,3.0,-7.1,-0.7
COc1ccc(C(=O)C2CCCN(Cc3cccc4c3OCO4)C2)cc1OC (centres undefined),1.4,5.9,6.2,2.4,77.7*,4.7
CC1(C)CC(=O)C(C(C2=C(O)CC(C)(C)CC2=O)c2ccc(Br)s2)C(=O)C1 (centres undefined),·,4.2,·,2.1,44.5,-2.6
CN(C)c1ccnc(N(Cc2ccccc2)Cc2ccccc2)c1C#N,-4.6,2.1,-10.4,4.3,97.6*,-3.3
COC(=O)CN1C(=S)N(c2ccc(OC)cc2)C(=O)/C1=C/c1ccc(OC)cc1,0.3,7.6,-4.5,2.6,53.8*,-1.2
CC(=O)Nc1ccc(OC(=O)C(CCS(C)(=O)=O)N2C(=O)c3ccccc3C2=O)cc1 (centres undefined),-0.9,-1.9,18.0,3.3,90.8*,-4.8
CCOC(=O)C1CCN(c2c(C(=O)c3ccccc3)cnc3ccc(Cl)cc23)CC1,-2.4,5.5,15.4,8.5,34.2,1.7
Clc1cccc(Cl)c1C1=NOC(c2nnc(-c3ccccc3)o2)C1 (centres undefined),-1.0,·,·,·,·,·
Cc1cc(C)cc(NC(=O)c2oc3ccccc3c2COc2ccccc2)c1,-6.2,9.3,6.7,1.5,89.4*,5.4
CCOc1cc(CNCC(C)C)cc(Cl)c1OCc1ccccc1,0.1,1.9,1.5,1.9,89.2*,2.6
O=C(CN1N=C(c2ccc(Cl)cc2)CCC1=O)NCc1cccs1,-1.5,5.9,2.9,1.2,-4.3,0.7
Cc1ccc(NC(=O)COn2nnc3ccc(S(=O)(=O)N(C)C)cc32)cc1F,-2.0,5.6,-17.1,1.8,9.9,0.5
O=C1CC(N2CCN(Cc3ccc4c(c3)OCO4)CC2)C(=O)N1CCc1ccccc1 (centres undefined),·,3.7,0.1,4.2,87.0*,-3.3
